Measurements from ChEMBL document CHEMBL3526066, “In vitro metabolism of 17-(dimethylaminoethylamino)-17-demethoxygeldanamycin in human liver microsomes” (Drug Metab Dispos, 2011).

Assays:
[1] = system: Liver microsome; assay: Drug level in human liver microsomes treated with 1 uM 17-DMAG by liquid chromatography-tandem mass spectrometry in presence of 10 uM diethyldithiocarbamate CYP2E1 inhibitor; assay type: ADME
How it was run: (§1)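 Pooled HLMs in 0.1 M phosphate buffer pH 7.4 with 1 mM β-NADPH, 3.3 mM MgCl2 and the selective inhibitor were preincubated 3 min at 37°C in a shaking water bath. 17-DMAG (1 µM final) was then added and incubated 20 min at 37°C, with parallel no-inhibitor controls. M1, M2, M3, M4 and M6 were quantified by LC-MS/MS MRM. Inhibition was taken as the ratio of metabolite formed with versus without inhibitor.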

[2] = system: Liver microsome; assay: Drug level in human liver microsomes treated with 1 uM 17-DMAG by liquid chromatography-tandem mass spectrometry in presence of 1 uM quinidine CYP2D6 inhibitor; assay type: ADME; how it was run: as §1
[3] = system: Liver microsome; assay: Drug level in human liver microsomes treated with 1 uM 17-DMAG by liquid chromatography-tandem mass spectrometry in presence of 1 uM tranylcypromine CYP2A6 inhibitor; assay type: ADME; how it was run: as §1
[4] = biological target: Cytochrome P450 3A4 (Homo sapiens, UniProt P08684); assay: Drug level assessed as human recombinant CYP3A4-mediated oxidative metabolism treated with 1 uM 17-DMAG after 30 mins by liquid chromatography-tandem mass spectrometry; assay type: ADME; conditions: recombinant enzyme, 0.5 h
Chain of Cytochrome P450 3A4 (P08684 whole entry): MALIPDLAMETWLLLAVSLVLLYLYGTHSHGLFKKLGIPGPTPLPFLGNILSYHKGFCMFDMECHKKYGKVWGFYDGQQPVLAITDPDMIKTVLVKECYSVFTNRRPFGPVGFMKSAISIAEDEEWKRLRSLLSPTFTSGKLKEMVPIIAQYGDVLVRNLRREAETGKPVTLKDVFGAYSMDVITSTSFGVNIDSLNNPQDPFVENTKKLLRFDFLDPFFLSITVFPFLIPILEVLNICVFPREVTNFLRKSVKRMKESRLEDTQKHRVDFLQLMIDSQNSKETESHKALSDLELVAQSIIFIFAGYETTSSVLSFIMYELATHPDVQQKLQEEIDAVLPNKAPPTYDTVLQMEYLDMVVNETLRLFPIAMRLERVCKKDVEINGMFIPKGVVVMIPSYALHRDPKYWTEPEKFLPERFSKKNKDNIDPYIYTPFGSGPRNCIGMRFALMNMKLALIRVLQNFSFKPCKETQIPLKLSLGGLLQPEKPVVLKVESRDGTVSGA
How it was run: (§2)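 Recombinant human P450 (E. coli-expressed, coexpressed with cytochrome b5), 20 pmol per 200 µl incubation with 0.2 mg reduced β-NADPH and 3.3 mM MgCl2 in 0.1 M phosphate buffer pH 7.4. Preincubated at 37°C in a shaking water bath, then 1 µM 17-DMAG added. E. coli control microsomes lacking P450 cDNA served as negative control. Metabolite (M1–M4, M6) formation rates were read by LC-MS/MS MRM and expressed as percent of the CYP3A4 rate.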

[5] = system: Liver microsome; assay: Drug level in human liver microsomes treated with 1 uM 17-DMAG by liquid chromatography-tandem mass spectrometry in presence of 10 uM ticlopidine CYP2B6 inhibitor; assay type: ADME; how it was run: as §1
[6] = system: Liver microsome; assay: Drug level in human liver microsomes treated with 1 uM 17-DMAG by liquid chromatography-tandem mass spectrometry in presence of 1 uM quercetin CYP2C8 inhibitor; assay type: ADME; how it was run: as §1
[7] = biological target: Cytochrome P450 2C19 (Homo sapiens, UniProt P33261); assay: Drug level assessed as human recombinant CYP2C19-mediated oxidative metabolism treated with 1 uM 17-DMAG relative to CYP3A4; assay type: ADME; conditions: recombinant enzyme; how it was run: as §2
Chain of Cytochrome P450 2C19 (P33261 whole entry): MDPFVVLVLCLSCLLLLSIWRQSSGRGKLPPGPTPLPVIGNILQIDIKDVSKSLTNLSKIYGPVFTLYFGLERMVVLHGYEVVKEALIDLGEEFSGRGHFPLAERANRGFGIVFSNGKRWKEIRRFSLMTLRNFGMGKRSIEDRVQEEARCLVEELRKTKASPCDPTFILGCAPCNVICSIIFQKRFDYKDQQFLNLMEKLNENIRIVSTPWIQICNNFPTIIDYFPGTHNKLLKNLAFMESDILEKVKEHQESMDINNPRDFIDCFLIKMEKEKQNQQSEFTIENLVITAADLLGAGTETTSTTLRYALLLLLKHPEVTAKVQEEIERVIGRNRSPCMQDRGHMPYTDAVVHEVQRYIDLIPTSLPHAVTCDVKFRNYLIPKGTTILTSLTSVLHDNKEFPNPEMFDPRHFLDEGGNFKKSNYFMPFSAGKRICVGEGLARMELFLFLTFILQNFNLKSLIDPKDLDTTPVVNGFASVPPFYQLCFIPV

[8] = system: Liver microsome; assay: Drug level in human liver microsomes treated with 1 uM 17-DMAG by liquid chromatography-tandem mass spectrometry in presence of 10 uM alpha-naphthoflavone CYP1A2 inhibitor; assay type: ADME; how it was run: as §1
[9] = system: Liver microsome; assay: Retention time in human liver microsomes treated with 10 uM […] after 2 hrs by liquid chromatography-tandem mass spectrometry; assay type: ADME
How it was run: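 17-DMAG (10 µM initial) was incubated with HLMs (1 mg/ml) in 0.1 M phosphate buffer with 3.3 mM MgCl2 and 1 mM β-NADPH at 37°C for 2 h alongside negative controls, then quenched with ice-cold acetonitrile. Samples were run on a C18 column with a 0.1% formic acid/ammonium formate–acetonitrile gradient (10–90% B in 10 min) using MS full scan, MRM, EPI and MS3 scans.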

[10] = system: Liver microsome; assay: Drug level in human liver microsomes treated with 1 uM 17-DMAGby liquid chromatography-tandem mass spectrometry in presence of 1 uM sulfaphenazole CYP2C9 inhibitor; assay type: ADME; how it was run: as §1
[11] = biological target: Cytochrome P450 2D6 (Homo sapiens, UniProt P10635); assay: Drug level assessed as human recombinant CYP2D6-mediated oxidative metabolism treated with 1 uM 17-DMAG relative to CYP3A4; assay type: ADME; conditions: recombinant enzyme; how it was run: as §2
Chain of Cytochrome P450 2D6 (P10635 whole entry): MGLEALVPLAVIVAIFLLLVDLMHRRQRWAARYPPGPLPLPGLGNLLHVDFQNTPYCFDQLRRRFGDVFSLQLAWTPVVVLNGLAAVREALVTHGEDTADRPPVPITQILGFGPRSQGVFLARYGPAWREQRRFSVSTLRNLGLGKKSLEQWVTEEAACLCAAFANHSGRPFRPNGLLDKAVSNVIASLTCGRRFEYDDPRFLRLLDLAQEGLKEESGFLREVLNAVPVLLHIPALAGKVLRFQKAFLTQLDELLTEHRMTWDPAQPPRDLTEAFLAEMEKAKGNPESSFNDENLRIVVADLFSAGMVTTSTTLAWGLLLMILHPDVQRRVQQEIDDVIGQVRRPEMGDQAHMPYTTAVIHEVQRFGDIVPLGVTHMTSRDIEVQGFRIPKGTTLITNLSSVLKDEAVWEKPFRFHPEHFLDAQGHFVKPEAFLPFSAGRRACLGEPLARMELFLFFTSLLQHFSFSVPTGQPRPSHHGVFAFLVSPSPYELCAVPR

[12] = biological target: T1, Cytochrome P450 2C8 (Homo sapiens, UniProt P10632); assay: Drug level assessed as human recombinant CYP2C8-mediated oxidative metabolism treated with 1 uM 17-DMAG relative to CYP3A4; assay type: ADME; conditions: recombinant enzyme; how it was run: as §2
T1 sequence (P10632 whole entry): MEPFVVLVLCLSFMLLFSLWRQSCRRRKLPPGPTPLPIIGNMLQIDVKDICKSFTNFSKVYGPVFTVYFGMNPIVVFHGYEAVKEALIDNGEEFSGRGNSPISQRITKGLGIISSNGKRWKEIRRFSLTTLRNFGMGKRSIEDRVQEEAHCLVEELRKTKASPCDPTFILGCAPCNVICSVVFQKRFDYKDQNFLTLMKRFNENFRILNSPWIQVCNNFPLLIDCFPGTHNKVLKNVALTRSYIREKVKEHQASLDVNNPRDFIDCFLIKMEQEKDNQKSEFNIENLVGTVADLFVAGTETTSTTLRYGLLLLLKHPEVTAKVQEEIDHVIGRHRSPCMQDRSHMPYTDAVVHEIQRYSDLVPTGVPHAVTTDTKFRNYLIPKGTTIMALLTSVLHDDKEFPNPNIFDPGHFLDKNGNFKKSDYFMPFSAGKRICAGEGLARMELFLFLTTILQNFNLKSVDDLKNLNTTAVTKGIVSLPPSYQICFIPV

[13] = biological target: T2, Cytochrome P450 1A2 (Homo sapiens, UniProt P05177); assay: Drug level assessed as human recombinant CYP1A2-mediated oxidative metabolism treated with 1 uM 17-DMAG relative to CYP3A4; assay type: ADME; conditions: recombinant enzyme; how it was run: as §2
T2 sequence (P05177 whole entry): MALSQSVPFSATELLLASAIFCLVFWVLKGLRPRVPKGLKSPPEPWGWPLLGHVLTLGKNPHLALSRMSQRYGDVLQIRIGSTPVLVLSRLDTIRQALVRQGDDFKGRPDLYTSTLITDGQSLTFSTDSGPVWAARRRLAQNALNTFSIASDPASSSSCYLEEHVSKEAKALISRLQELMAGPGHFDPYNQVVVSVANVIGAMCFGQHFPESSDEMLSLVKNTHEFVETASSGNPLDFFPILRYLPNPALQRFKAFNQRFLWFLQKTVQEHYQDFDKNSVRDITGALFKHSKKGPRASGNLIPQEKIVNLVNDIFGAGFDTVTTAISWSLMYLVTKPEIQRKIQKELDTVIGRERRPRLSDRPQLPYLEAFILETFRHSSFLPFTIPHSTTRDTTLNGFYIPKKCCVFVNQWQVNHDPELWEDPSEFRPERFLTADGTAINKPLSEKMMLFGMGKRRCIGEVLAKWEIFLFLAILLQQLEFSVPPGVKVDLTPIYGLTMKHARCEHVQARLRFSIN

[14] = biological target: T3, Cytochrome P450 2A6 (Homo sapiens, UniProt P11509); assay: Drug level assessed as human recombinant CYP2A6-mediated oxidative metabolism treated with 1 uM 17-DMAG relative to CYP3A4; assay type: ADME; conditions: recombinant enzyme; how it was run: as §2
T3 sequence (P11509 whole entry): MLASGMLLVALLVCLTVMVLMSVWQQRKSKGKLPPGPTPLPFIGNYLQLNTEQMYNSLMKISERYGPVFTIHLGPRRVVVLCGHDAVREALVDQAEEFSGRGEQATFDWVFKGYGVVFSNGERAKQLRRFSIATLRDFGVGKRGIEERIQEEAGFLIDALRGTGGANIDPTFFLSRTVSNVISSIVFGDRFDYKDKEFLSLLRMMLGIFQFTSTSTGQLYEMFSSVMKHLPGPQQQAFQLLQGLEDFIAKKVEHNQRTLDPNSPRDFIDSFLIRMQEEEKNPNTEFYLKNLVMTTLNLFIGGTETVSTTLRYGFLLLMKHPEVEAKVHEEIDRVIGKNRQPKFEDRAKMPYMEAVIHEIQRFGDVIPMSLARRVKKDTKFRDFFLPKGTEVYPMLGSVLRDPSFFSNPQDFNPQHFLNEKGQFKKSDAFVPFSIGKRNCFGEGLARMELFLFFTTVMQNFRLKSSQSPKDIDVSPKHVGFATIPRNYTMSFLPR

[15] = biological target: Cytochrome P450 2E1 (Homo sapiens, UniProt P05181); assay: Drug metabolism assessed as human recombinant CYP2E1-mediated oxidative metabolism at 1 uM by liquid chromatography-tandem mass spectrometry; assay type: ADME; conditions: recombinant enzyme
Chain of Cytochrome P450 2E1 (P05181 whole entry): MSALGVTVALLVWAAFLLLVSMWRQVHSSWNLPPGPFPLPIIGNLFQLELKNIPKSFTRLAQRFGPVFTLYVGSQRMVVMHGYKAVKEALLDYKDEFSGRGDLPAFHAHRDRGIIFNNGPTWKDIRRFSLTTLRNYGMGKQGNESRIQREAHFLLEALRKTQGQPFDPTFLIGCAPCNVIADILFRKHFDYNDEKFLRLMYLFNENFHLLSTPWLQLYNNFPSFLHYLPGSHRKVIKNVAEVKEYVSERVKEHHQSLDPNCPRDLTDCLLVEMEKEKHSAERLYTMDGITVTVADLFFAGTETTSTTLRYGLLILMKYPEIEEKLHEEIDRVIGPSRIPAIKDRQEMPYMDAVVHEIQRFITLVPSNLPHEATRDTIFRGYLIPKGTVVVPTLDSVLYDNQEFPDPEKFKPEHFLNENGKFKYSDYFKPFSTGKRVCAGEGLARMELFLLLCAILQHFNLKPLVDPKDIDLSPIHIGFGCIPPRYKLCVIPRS

[16] = system: Liver microsome; assay: Drug metabolism in human liver microsomes assessed as (4E,6Z,8S,9S,10E,12S,13R,14S,16R)-19-(2-(dimethylamino)ethylamino)-8,13-dihydroxy-14-methoxy-4,10,12,16-tetramethyl-3,20,22-trioxo-2-azabicyclo[16.3.1]docosa-1(21),4,6,10,18-pentaen-9-yl carbamate formation at 1 uM 17-DMAG by liquid chromatography-tandem mass spectrometry in presence of 1 uM ketoconazole CYP3A inhibitor; assay type: ADME
[17] = Terminal half life in human; assay type: ADME, organism-based; conditions: in vivo, read-out: beta t1/2 (converted)
[18] = biological target: Cytochrome P450 2C9 (Homo sapiens, UniProt P11712); assay: Drug metabolism assessed as human recombinant CYP2C9-mediated oxidative metabolism at 1 uM by liquid chromatography-tandem mass spectrometry; assay type: ADME; conditions: recombinant enzyme
Chain of Cytochrome P450 2C9 (P11712 whole entry): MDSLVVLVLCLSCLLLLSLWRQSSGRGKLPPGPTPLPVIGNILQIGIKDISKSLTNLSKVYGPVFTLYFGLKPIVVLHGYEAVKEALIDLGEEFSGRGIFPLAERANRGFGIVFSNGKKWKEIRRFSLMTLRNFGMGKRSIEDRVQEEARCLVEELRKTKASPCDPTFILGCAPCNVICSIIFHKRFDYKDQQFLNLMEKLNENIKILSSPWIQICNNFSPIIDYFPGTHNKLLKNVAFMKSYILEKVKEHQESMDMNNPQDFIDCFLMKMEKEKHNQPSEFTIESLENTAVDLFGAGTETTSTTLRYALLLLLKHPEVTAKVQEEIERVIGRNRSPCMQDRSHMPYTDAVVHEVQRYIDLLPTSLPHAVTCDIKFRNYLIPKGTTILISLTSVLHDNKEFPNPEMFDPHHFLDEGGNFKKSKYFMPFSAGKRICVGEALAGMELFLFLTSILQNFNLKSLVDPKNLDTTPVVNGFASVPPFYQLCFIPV

[19] = biological target: T4, Cytochrome P450 2B6 (Homo sapiens, UniProt P20813); assay: Drug metabolism assessed as human recombinant CYP2B6-mediated oxidative metabolism at 1 uM by liquid chromatography-tandem mass spectrometry; assay type: ADME; conditions: recombinant enzyme
T4 sequence (P20813 whole entry): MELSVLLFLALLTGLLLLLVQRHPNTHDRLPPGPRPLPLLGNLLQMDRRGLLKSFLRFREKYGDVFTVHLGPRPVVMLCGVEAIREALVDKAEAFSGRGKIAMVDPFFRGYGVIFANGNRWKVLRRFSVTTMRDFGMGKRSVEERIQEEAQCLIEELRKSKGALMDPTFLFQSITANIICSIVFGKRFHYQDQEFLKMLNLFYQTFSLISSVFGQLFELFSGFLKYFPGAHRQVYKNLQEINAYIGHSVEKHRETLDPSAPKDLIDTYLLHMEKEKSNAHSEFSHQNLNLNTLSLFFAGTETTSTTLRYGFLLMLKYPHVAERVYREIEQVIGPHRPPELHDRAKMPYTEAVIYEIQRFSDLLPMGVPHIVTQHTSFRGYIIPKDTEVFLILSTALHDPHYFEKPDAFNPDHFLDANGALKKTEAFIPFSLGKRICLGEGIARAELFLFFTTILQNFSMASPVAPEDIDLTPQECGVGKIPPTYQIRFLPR

[20] = biological target: Cytochrome P450 3A5 (Homo sapiens, UniProt P20815); assay: Drug metabolism assessed as human recombinant CYP3A5-mediated (4E,6Z,8S,9S,10E,12S,13R,14S,16R)-19-(2-(dimethylamino)ethylamino)-13-hydroxy-8,14-dimethoxy-4,10,12,16-tetramethyl-3,20,22-trioxo-2-azabicyclo[16.3.1]docosa-1(21),4,6,10,18-pentaen-9-yl carbamate formation at 1 uM relative to CYP3A4; assay type: ADME; conditions: recombinant enzyme
Chain of Cytochrome P450 3A5 (P20815 whole entry): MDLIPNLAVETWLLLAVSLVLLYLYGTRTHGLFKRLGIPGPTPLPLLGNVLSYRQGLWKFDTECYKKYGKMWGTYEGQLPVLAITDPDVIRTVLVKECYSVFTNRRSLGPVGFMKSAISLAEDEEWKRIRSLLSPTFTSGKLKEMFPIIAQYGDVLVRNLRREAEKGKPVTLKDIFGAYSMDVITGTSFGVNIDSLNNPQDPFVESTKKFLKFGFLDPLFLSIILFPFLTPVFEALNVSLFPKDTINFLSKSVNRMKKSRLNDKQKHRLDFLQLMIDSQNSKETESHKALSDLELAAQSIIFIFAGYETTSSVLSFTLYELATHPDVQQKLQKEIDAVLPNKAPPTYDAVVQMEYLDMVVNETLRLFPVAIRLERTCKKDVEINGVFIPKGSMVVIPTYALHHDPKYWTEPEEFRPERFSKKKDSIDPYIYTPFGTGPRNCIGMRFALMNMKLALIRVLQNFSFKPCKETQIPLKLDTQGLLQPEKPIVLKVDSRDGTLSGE

[21] = Drug metabolism in human liver microsomes assessed as stability after 2 hrs relative to control by liquid chromatography-tandem mass spectrometry; assay type: ADME; conditions: read-out: Stability
How it was run: (§3)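 Pooled human liver microsomes (1 mg/ml) were incubated at 37°C with substrate (5 µM final), 1 mM β-NADPH and 3.3 mM MgCl2 in 0.1 M phosphate buffer, with or without 5 mM reduced GSH. Aliquots were taken from 1 to 120 min and quenched in ice-cold acetonitrile containing internal standard. LC-MS/MS peak-area ratios to internal standard were normalised to the 1-min sample.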

[22] = system: Liver microsome; assay: Drug metabolism in human liver microsomes assessed as (4E,6Z,8S,9S,10E,12S,13R,14S,16R)-19-(2-(dimethylamino)ethylamino)-13-hydroxy-10-(hydroxymethyl)-8,14-dimethoxy-4,12,16-trimethyl-3,20,22-trioxo-2-azabicyclo[16.3.1]docosa-1(21),4,6,10,18-pentaen-9-yl carbamate formation at 37 degC in presence of reduced GSH by liquid chromatography-tandem mass spectrometry; assay type: ADME; conditions: read-out: Km(app)
[23] = Total clearance in human; assay type: ADME, organism-based; conditions: in vivo
[24] = system: Liver microsome; assay: Metabolic stability in human liver microsomes at 5 uM by liquid chromatography-tandem mass spectrometry; assay type: ADME; how it was run: as §3
[25] = system: Liver microsome; assay: Drug metabolism in human liver microsomes assessed as (4E,6Z,8S,9S,10E,12S,13R,14S,16R)-19-(2-(dimethylamino)ethylamino)-13,14-dihydroxy-8-methoxy-4,10,12,16-tetramethyl-3,20,22-trioxo-2-azabicyclo[16.3.1]docosa-1(21),4,6,10,18-pentaen-9-yl carbamate formation at 37 degC in presence of reduced GSH by liquid chromatography-tandem mass spectrometry; assay type: ADME; conditions: read-out: Km(app)

CO[C@H]1/C=C\C=C(/C)C(=O)NC2=CC(=O)C(NC(O)CN(C)C)=C(C[C@@H](CO)C[C@H](OC)[C@H](O)[C@@H](CO)/C=C(\C)[C@@H]1OC(N)=O)C2=O (stereo not given in full)
Drug metabolism [1]: metabolite_detected | Drug metabolism [2]: metabolite_detected | Drug metabolism [3]: metabolite_detected | Drug metabolism [4]: metabolite_detected | Drug metabolism [5]: metabolite_detected | Drug metabolism [6]: metabolite_detected | Drug metabolism [7]: metabolite_detected | Drug metabolism [8]: metabolite_detected | Retention_time [9]: 6.8 min | Drug metabolism [10]: metabolite_detected | Drug metabolism [11]: metabolite_detected | Drug metabolism [12]: metabolite_detected | Drug metabolism [13]: metabolite_detected | Drug metabolism [14]: metabolite_detected

CO[C@H]1/C=C\C=C(/C)C(=O)NC2=CC(=O)C(NCCN(C)C)=C(C[C@@H](C)C[C@H](OC)[C@H](O)[C@@H](C)/C=C(\C)[C@@H]1OC(N)=O)C2=O (stereo in doubt) [ALVESPIMYCIN]
Drug metabolism [15]: metabolite_not_detected | Drug metabolism [16]: metabolite_not_detected | half-life [17]: 16 h | Drug metabolism [18]: metabolite_not_detected | Drug metabolism [19]: metabolite_not_detected | Drug metabolism [20]: metabolite_not_detected | remaining at 2 h [21]: 24% | Km [22]: 6.61 µM | clearance [23]: 123 mL/min | Stability [24]: Stable | Km [25]: 7.83 µM
